Columns and labels:
Enterococcus faecalis = assay: Antibacterial activity against Enterococcus faecalis assessed as inhibition of bacterial growth at <= 0.008 ug/ml by CLSI broth microdilution method; format: functional
Outline: (§1)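 Clinical isolates from skin/soft tissue, bloodstream and respiratory specimens were tested by broth microdilution per CLSI M7-A7 and M100-S18, with quality controls. Values are the number of isolates inhibited at each concentration, or MIC / percent susceptible. Highest concentration tested was 8 µg/ml for iclaprim and trimethoprim-sulfamethoxazole, and 64 µg/ml for trimethoprim.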

Enterococcus faecium [1] = assay: Antibacterial activity against Enterococcus faecium assessed as inhibition of bacterial growth at <= 0.008 ug/ml by CLSI broth microdilution method; format: functional
Enterococcus faecium [2] = assay: Antibacterial activity against Enterococcus faecium assessed as inhibition of bacterial growth at 0.015 ug/ml by CLSI broth microdilution method; format: functional; outline: as §1
Staphylococcus aureus [3] = assay: Antibacterial activity against Methicillin-resistant Staphylococcus aureus assessed as inhibition of bacterial growth at 0.015 ug/ml by CLSI broth microdilution method; format: functional
Outline: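 Recent clinical isolates from skin/soft tissue, bloodstream and respiratory specimens. Tested by broth microdilution per CLSI M7-A7 and M100-S18, with the appropriate quality controls. The thymidine content of the test medium was assessed to rule out artifactual inhibition.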

[4] = system: Streptococcus sp. 'group B'; assay: Antibacterial activity against Beta-hemolytic Streptococcus group B assessed as inhibition of bacterial growth at 0.015 ug/ml by CLSI broth microdilution method; format: functional; outline: as §1
Staphylococcus aureus [5] = assay: Antibacterial activity against Methicillin-resistant Staphylococcus aureus assessed as susceptible isolates by CLSI broth microdilution method; format: functional
[6] = system: Streptococcus sp. 'group B'; assay: microbe, parasite or virus in culture; conditions: read-out: INH
Enterococcus faecium [7] = assay: microbe, parasite or virus in culture; conditions: read-out: INH
Staphylococcus aureus [8] = assay: microbe, parasite or virus in culture; conditions: read-out: INH
[9] = system: Streptococcus sp. 'group A'; assay: microbe, parasite or virus in culture; conditions: read-out: INH

Compound	inhibition (INH) (Enterococcus faecalis) [%]	inhibition (INH) (Enterococcus faecium [1]) [%]	inhibition at 0.015 µg/mL (Enterococcus faecium [2]) [%]	inhibition at 0.015 µg/mL (Staphylococcus aureus [3]) [%]	inhibition at 0.015 µg/mL [4] [%]	Activity (Staphylococcus aureus [5]) [%]	inhibition at 64 µg/mL [6] [%]	inhibition at 32 µg/mL (Enterococcus faecium [7]) [%]	inhibition at 16 µg/mL (Staphylococcus aureus [8]) [%]	inhibition at 16 µg/mL [9] [%]
COc1cc(Cc2cnc(N)nc2N)c2c(c1OC)OC(C1CC1)C=C2 (stereo not given)	25.5	33.7	36.3	0.4	0.5					
COc1cc(Cc2cnc(N)nc2N)cc(OC)c1OC [TRIMETHOPRIM]						92.9	100	55.1	98.7	100

— ChEMBL document CHEMBL1649441, “Potency and bactericidal activity of iclaprim against recent clinical gram-positive isolates” (2009)
